Activity calls are given as the source filed them.
Assays:
Klebsiella pneumoniae = assay: Antibacterial activity against Klebsiella pneumoniae CECT 367 upto 40 ug/mL by disk diffusion test; type: functional, organism-based
Summary of the method: (§1)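 Agar disk diffusion test. Bacterial strains were maintained on Nutrient Agar and the Candida albicans yeast on Sabouraud Agar, both at 37 °C.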

Candida albicans = assay: Antifungal activity against Candida albicans UBC 1 upto 40 ug/mL by disk diffusion test; type: functional, organism-based; summary of the method: as §1
Pseudomonas aeruginosa = assay: Antibacterial activity against Pseudomonas aeruginosa AK 958 upto 40 ug/mL by disk diffusion test; type: functional, organism-based; summary of the method: as §1
Staphylococcus warneri = assay: Antibacterial activity against Staphylococcus warneri CECT 236 upto 40 ug/mL by disk diffusion test; type: functional, organism-based; summary of the method: as §1
Micrococcus luteus = assay: Antibacterial activity against Micrococcus luteus CECT 241 upto 40 ug/mL by disk diffusion test; type: functional, organism-based; summary of the method: as §1
Hafnia alvei = assay: Antibacterial activity against Enterobacter hafniae CECT 400 upto 40 ug/mL by disk diffusion test; type: functional, organism-based; summary of the method: as §1
Proteus mirabilis = assay: Antibacterial activity against Proteus mirabilis CECT 170 upto 40 ug/mL by disk diffusion test; type: functional, organism-based; summary of the method: as §1
HeLa = assay: Cytotoxicity against human HeLa cells upto 40 ug/mL by MTT reduction assay; type: functional, cell-based
Summary of the method: (§2)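 Cells were grown as monolayers in DMEM with 10% newborn calf serum and 1% penicillin-streptomycin mixture. They were kept at 37 °C, 5% CO2 and 90% humidity. Viability was read by colorimetric MTT reduction.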

Bacillus cereus = assay: Antibacterial activity against Bacillus cereus CECT 496 upto 40 ug/mL by disk diffusion test; type: functional, organism-based; summary of the method: as §1
Staphylococcus aureus = assay: Antibacterial activity against Staphylococcus aureus ATCC 6538 upto 40 ug/mL by disk diffusion test; type: functional, organism-based; summary of the method: as §1
Priestia megaterium = assay: Antibacterial activity against Bacillus megaterium CECT 44 upto 40 ug/mL by disk diffusion test; type: functional, organism-based; summary of the method: as §1
HEp-2 = assay: Cytotoxicity against human Hep2 cells upto 40 ug/mL by MTT reduction assay; type: functional, cell-based; summary of the method: as §2
Bacillus subtilis = assay: Antibacterial activity against Bacillus subtilis CECT 39 upto 40 ug/mL by disk diffusion test; type: functional, organism-based; summary of the method: as §1
Salmonella typhimurium = assay: Antibacterial activity against Salmonella Typhimurium UBC 2 upto 40 ug/mL by disk diffusion test; type: functional, organism-based; conditions: Salmonella enterica subsp. enterica serovar Typhimurium; summary of the method: as §1
Salmonella sp. = assay: Antibacterial activity against Salmonella sp. CECT 456 upto 40 ug/mL by disk diffusion test; type: functional, organism-based; summary of the method: as §1
Escherichia coli = assay: Antibacterial activity against Escherichia coli CECT 99 upto 40 ug/mL by disk diffusion test; type: functional, organism-based; summary of the method: as §1
Paenibacillus alvei = assay: Antibacterial activity against Bacillus alvei CECT 2 upto 40 ug/mL by disk diffusion test; type: functional, organism-based; summary of the method: as §1
Staphylococcus = assay: Antibacterial activity against Staphylococcus albus SAB C1 upto 40 ug/mL by disk diffusion test; type: functional, organism-based; summary of the method: as §1
Bacillus pumilus = assay: Antibacterial activity against Bacillus pumilus CECT 29 upto 40 ug/mL by disk diffusion test; type: functional, organism-based; summary of the method: as §1
[1] = tested on: Staphylococcus saprophyticus; assay: Antibacterial activity against Staphylococcus saprophyticus CECT 235 upto 40 ug/mL by disk diffusion test; type: functional, organism-based; summary of the method: as §1
[2] = tested on: Staphylococcus epidermidis; assay: Antibacterial activity against Staphylococcus epidermidis CECT 232 upto 40 ug/mL by disk diffusion test; type: functional, organism-based; summary of the method: as §1

Measured: Activity

COC(=O)[C@]1(C)CC[C@]2(C)CC[C@]3(C)C4=CC=C5C(=CC(=O)[C@@]6(O)Oc7c(cc8c(c7C)[C@H]7Oc9c(cc%10c(c9C)CCC9[C@@]%10(C)CC[C@@]%10(C)[C@@H]%11C[C@](C)(C(=O)OC)CC[C@]%11(C)CC[C@]9%10C)O[C@H]7C7[C@@]8(C)CC[C@@]8(C)[C@@H]9C[C@](C)(C(=O)OC)CC[C@]9(C)CC[C@]78C)O[C@@]56C)[C@]4(C)CC[C@@]3(C)[C@@H]2C1 (stereo partly specified)
inactive: all assays above
